Laboratory results: ChEMBL document CHEMBL2390926, “Identification of novel FLT3 kinase inhibitors” (Eur J Med Chem, 2013)
The source made the active and inactive calls. No cut-off for these calls is given here.

How the values were obtained:
Assay type in all cases: cell-based
Settings in all cases: BaF3
[1] = biological target: Ephrin type-A receptor 2 (Homo sapiens) (UniProt P29317); test: Inhibition of EPHA2 (unknown origin) transfected in mouse Ba/F3 cells at 5 uM after 24 hrs
In short: (§1)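 Kinase specificity panel: each Ba/F3 line transformed with one of 24 tyrosine kinases depends on that kinase to grow. Cells were given compound at 1 or 5 µM for 24 h, with DMSO as comparator. Percentage growth was read by ATP-lite luminescence and reported as mean ± SEM.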

[2] = biological target: Insulin-like growth factor 1 receptor (Homo sapiens) (UniProt P08069); test: Inhibition of IGF1R (unknown origin) transfected in mouse Ba/F3 cells at 5 uM after 24 hrs; in short: as §1
[3] = biological target: T1, Tyrosine-protein kinase receptor TYRO3 (Homo sapiens) (UniProt Q06418); test: Inhibition of TYRO3 (unknown origin) transfected in mouse Ba/F3 cells at 5 uM after 24 hrs
T1 sequence (whole entry): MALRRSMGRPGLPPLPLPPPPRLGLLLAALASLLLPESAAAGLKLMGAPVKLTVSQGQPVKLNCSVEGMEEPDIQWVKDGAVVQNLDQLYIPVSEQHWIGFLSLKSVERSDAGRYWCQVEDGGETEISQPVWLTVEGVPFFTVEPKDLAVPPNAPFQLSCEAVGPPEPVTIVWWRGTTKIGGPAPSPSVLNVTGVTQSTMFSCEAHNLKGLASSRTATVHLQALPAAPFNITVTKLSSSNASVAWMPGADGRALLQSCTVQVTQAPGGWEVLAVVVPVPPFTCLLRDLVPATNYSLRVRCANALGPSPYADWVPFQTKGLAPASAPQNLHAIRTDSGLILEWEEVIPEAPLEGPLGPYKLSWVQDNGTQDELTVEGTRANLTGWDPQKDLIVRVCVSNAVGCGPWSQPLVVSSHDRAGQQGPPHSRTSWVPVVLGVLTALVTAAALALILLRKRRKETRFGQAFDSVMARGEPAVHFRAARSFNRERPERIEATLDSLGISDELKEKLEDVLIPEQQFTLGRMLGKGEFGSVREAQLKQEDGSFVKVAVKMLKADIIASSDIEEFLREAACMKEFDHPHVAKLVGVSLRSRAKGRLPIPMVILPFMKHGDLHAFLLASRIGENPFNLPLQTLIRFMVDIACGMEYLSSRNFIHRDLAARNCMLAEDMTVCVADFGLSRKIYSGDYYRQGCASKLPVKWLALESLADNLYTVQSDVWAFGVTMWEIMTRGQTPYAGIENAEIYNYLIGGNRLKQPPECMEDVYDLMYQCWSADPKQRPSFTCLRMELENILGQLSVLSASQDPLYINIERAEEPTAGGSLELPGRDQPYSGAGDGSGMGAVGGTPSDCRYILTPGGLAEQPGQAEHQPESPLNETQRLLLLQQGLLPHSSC

[4] = biological target: T2, Tyrosine-protein kinase Mer (Homo sapiens) (UniProt Q12866); test: Inhibition of MERTK (unknown origin) transfected in mouse Ba/F3 cells at 5 uM after 24 hrs
T2 sequence (whole entry): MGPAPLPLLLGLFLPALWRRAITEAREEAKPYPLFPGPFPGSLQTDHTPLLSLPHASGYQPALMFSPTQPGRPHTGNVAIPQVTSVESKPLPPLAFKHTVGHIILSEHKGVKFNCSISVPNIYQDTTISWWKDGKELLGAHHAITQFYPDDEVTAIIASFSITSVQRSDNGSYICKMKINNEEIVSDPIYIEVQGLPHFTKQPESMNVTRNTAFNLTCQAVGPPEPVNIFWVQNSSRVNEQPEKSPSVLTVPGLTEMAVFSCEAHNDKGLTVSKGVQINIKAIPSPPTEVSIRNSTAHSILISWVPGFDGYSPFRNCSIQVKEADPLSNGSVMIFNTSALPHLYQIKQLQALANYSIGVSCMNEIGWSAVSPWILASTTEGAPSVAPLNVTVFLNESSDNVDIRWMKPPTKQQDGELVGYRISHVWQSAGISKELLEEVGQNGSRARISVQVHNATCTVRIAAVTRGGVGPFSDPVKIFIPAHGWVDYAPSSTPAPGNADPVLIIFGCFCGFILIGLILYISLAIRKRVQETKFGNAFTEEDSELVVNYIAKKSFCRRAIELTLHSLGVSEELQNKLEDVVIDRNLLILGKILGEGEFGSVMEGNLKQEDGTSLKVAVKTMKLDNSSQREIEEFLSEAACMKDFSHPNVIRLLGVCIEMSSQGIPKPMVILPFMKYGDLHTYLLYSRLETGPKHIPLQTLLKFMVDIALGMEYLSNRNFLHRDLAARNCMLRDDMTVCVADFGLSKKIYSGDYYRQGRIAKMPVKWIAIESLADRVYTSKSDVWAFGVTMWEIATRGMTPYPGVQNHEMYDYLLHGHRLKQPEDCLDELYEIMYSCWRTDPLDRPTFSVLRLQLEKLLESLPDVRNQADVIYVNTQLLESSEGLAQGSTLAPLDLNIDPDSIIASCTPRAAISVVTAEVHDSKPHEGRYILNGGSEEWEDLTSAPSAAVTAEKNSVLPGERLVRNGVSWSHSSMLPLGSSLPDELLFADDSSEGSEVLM

[5] = biological target: Ephrin type-A receptor 7 (Homo sapiens) (UniProt Q15375); test: Inhibition of EPHA7 (unknown origin) transfected in mouse Ba/F3 cells at 5 uM after 24 hrs; in short: as §1
Sequence of Ephrin type-A receptor 7 (Homo sapiens) (Q15375 28-998 limits assumed): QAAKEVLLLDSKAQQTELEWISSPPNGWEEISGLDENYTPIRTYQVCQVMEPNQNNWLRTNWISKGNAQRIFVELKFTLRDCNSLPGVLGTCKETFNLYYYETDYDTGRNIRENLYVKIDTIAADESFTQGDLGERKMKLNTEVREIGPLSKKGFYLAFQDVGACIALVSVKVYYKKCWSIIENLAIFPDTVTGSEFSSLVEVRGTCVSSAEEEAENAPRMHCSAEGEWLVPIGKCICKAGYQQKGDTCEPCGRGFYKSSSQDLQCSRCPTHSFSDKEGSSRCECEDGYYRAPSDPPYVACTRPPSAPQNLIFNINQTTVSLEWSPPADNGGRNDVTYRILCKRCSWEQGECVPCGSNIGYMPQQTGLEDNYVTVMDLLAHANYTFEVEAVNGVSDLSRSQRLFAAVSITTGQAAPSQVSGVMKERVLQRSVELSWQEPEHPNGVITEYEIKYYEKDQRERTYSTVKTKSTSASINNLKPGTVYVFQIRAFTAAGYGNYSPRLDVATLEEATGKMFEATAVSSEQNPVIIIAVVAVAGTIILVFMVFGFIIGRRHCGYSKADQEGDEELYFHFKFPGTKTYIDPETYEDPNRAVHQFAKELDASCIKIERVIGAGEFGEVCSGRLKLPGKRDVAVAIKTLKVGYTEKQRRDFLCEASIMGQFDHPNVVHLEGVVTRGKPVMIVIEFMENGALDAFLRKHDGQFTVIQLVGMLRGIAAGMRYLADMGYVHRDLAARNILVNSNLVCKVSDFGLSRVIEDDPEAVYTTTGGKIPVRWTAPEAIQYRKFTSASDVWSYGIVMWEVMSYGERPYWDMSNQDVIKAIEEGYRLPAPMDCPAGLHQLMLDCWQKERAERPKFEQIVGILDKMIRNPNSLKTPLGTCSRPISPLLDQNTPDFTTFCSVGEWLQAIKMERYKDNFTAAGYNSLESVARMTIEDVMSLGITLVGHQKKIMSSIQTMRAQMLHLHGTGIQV

Sequence of Insulin-like growth factor 1 receptor (Homo sapiens) (P08069 31-736 limits assumed): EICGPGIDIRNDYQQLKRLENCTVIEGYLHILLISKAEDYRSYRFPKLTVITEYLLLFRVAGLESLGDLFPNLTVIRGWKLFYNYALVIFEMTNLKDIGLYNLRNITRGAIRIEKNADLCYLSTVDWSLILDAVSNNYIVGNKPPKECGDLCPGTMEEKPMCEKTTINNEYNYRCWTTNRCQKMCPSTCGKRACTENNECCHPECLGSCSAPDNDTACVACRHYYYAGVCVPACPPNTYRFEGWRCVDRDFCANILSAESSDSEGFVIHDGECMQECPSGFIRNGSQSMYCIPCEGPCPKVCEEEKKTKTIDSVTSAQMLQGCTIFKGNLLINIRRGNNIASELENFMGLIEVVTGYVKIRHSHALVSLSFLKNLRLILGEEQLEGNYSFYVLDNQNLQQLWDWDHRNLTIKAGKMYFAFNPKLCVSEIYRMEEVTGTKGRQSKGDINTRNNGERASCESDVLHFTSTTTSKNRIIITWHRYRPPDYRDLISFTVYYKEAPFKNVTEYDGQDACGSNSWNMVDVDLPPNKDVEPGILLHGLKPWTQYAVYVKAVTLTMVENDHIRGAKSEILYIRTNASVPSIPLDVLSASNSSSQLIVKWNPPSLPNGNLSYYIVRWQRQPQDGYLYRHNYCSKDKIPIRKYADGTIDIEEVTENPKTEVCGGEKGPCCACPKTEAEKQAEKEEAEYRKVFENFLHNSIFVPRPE
Sequence of Insulin-like growth factor 1 receptor (Homo sapiens) (P08069 741-1367 limits assumed): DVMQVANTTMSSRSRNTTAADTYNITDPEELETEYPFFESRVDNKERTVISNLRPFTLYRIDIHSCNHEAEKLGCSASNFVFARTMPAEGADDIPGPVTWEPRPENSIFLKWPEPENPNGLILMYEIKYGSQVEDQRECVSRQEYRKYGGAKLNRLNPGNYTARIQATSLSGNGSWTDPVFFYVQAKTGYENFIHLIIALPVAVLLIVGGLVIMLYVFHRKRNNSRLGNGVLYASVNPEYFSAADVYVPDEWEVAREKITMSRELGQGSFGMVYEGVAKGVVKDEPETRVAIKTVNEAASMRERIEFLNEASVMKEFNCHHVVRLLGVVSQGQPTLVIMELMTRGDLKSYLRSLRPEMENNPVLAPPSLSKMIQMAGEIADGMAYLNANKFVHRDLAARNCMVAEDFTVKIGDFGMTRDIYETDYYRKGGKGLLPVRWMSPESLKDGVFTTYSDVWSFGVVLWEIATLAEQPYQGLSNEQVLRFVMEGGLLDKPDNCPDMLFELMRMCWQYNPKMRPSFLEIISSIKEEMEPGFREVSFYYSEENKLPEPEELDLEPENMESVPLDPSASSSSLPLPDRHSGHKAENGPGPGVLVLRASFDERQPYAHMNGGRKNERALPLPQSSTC
Sequence of Ephrin type-A receptor 2 (Homo sapiens) (P29317 whole entry): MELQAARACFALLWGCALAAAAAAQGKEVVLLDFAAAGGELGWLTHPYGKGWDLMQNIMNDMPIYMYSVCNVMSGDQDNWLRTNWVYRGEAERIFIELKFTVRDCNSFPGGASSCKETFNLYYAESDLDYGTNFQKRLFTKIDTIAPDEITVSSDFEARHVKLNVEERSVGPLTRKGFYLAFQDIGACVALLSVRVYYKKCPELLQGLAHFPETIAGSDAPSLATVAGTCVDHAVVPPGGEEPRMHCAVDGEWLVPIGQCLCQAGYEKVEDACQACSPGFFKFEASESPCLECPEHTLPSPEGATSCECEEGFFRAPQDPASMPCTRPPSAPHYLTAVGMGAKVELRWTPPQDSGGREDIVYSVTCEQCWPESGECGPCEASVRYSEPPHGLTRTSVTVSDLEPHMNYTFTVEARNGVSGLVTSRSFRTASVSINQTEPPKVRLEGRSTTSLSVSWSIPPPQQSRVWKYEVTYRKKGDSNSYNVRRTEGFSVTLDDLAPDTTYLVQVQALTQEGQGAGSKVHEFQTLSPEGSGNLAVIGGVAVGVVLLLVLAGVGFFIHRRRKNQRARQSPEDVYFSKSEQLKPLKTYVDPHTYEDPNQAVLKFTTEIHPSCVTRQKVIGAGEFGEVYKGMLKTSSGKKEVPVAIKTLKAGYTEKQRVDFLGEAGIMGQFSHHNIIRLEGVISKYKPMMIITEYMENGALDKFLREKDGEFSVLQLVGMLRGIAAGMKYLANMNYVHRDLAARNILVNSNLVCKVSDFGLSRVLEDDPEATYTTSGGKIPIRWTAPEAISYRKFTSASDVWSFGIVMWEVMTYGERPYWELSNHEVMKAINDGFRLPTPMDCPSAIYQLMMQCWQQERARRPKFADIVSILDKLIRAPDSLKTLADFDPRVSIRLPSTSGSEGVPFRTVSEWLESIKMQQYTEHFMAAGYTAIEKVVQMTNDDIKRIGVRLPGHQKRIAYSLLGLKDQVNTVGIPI

Row | inhibition [1] | inhibition [2] | inhibition [3] | inhibition [4] | inhibition [5] | SMILES
1 | inactive | inactive | inactive | inactive | inactive | Cc1ccc(-n2cnc3cc(Nc4nnc(C)c5ccccc45)ccc32)cc1
2 | inactive | inactive | inactive | inactive | inactive | Fc1ccc(-c2n[nH]cc2-c2ccncc2)cc1Cl
